How the values were obtained:
Canis familiaris [1] = species on record: Canis familiaris; test: repolarization to reach -60mV, in canine Purkinje Fibers at a concentration of 3.0 uM at 1000 ms (simulating normal heart rate); type: functional, Canis lupus familiaris, Purkinje fiber
Procedure, shortened: (§1)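 Purkinje fiber bundles were stimulated with square-wave current pulses of 2.0 ms at twice threshold and equilibrated for at least 1 h, or until action potential parameters were steady. Each concentration was superfused for 45-60 min to reach steady state. Action potentials were recorded at four to six sites per fiber, under control and after drug.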

Canis familiaris [2] = species on record: Canis familiaris; test: Repolarization to reach -60mV, in canine Purkinje Fibers at a concentration of 3.0 uM at 300 ms (simulating tachycardia); type: functional, Canis lupus familiaris, Purkinje fiber
Procedure, shortened: (§2)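 Isolated canine Purkinje fiber bundles were driven by square-wave pulses 2.0 ms long at 2× threshold and equilibrated ≥1 h to steady state. Each concentration was superfused 45–60 min before recording, and action potentials were sampled at 4–6 sites per fiber in control and after drug, giving Vmax and APD to −60 mV.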

Canis familiaris [3] = species on record: Canis familiaris; test: Maximum rate of rise of the upstroke of transmembrane potential, in canine Purkinje Fibers at a concentration of 3.0 uM at 300 ms (simulating tachycardia); type: functional; parameters: unit not given here; conditions: Canis lupus familiaris, Purkinje fiber; procedure, shortened: as §2
Canis familiaris [4] = species on record: Canis familiaris; test: Maximum rate of rise of the upstroke of transmembrane potential, in canine Purkinje Fibers at a concentration of 3.0 uM at 1000 ms (simulating normal heart rate); type: functional; parameters: unit not given here; conditions: Canis lupus familiaris, Purkinje fiber; procedure, shortened: as §2
Canis familiaris [5] = species on record: Canis familiaris; test: Maximum rate of rise of the upstroke of transmembrane potential, in canine Purkinje Fibers at a concentration of 0.3 uM at 300 ms (simulating tachycardia); type: functional; parameters: unit not given here; conditions: Canis lupus familiaris, Purkinje fiber; procedure, shortened: as §2
Canis familiaris [6] = species on record: Canis familiaris; test: Maximum rate of rise of the upstroke of transmembrane potential, in canine Purkinje Fibers at a concentration of 1.0 uM at 300 ms (simulating tachycardia); type: functional; parameters: unit not given here; conditions: Canis lupus familiaris, Purkinje fiber; procedure, shortened: as §2
Canis familiaris [7] = species on record: Canis familiaris; test: Maximum rate of rise of the upstroke of transmembrane potential, in canine Purkinje Fibers at a concentration of 1.0 uM at 1000 ms (simulating normal heart rate); type: functional; parameters: unit not given here; conditions: Canis lupus familiaris, Purkinje fiber; procedure, shortened: as §2
Canis familiaris [8] = species on record: Canis familiaris; test: Repolarization to reach -60mV, in canine Purkinje Fibers at a concentration of 0.3 uM at 300 ms (simulating tachycardia); type: functional, Canis lupus familiaris, Purkinje fiber; procedure, shortened: as §2
Canis familiaris [9] = species on record: Canis familiaris; test: repolarization to reach -60mV, in canine Purkinje Fibers at a concentration of 0.3 uM at 1000 ms (simulating normal heart rate); type: functional, Canis lupus familiaris, Purkinje fiber; procedure, shortened: as §1
Canis familiaris [10] = species on record: Canis familiaris; test: Repolarization to reach -60mV, in canine Purkinje Fibers at a concentration of 1.0 uM at 300 ms (simulating tachycardia); type: functional, Canis lupus familiaris, Purkinje fiber; procedure, shortened: as §2
Canis familiaris [11] = species on record: Canis familiaris; test: Maximum rate of rise of the upstroke of transmembrane potential, in canine Purkinje Fibers at a concentration of 0.3 uM at 1000 ms (simulating normal heart rate); type: functional; parameters: unit not given here; conditions: Canis lupus familiaris, Purkinje fiber; procedure, shortened: as §2
Canis familiaris [12] = species on record: Canis familiaris; test: repolarization to reach -60mV, in canine Purkinje Fibers at a concentration of 1.0 uM at 1000 ms (simulating normal heart rate); type: functional, Canis lupus familiaris, Purkinje fiber; procedure, shortened: as §1
Canis familiaris [13] = test: Ventricular effective refractory period by the compound in open chest anesthetized dog, after iv administration at a dose of 5.0 mg/kg.; type: functional, Canis lupus familiaris, Heart; parameters: unit not given here
Canis familiaris [14] = test: Ventricular conduction time by the compound in open chest anesthetized dog, after iv administration at a dose of 5.0 mg/kg.; type: functional, Canis lupus familiaris, Heart; parameters: unit not given here
Procedure, shortened: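 Mongrel dogs were anesthetized with sodium pentobarbital (30 mg/kg iv, then 5 mg/kg per h), the chest opened, and the heart paced at BCL 300 ms. Compound was given iv or intraduodenally. Ventricular conduction time was taken as the interval between electrograms at the proximal and distal sites of the recording electrode array. 2-5 dogs per dose.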

Canis familiaris [15] = test: Mean arterial pressure by the compound in open chest anesthetized dog, after iv administration at a dose of 5.0 mg/kg.; type: functional, Canis lupus familiaris, Artery; parameters: unit not given here
Procedure, shortened: (§3)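 Hemodynamics (heart rate, mean arterial pressure) recorded in pentobarbital-anesthetized (30 mg/kg iv, 5 mg/kg per h maintenance) open-chest mongrel dogs during the refractoriness study at BCL 300 ms. Readings were taken before and after iv or intraduodenal compound and expressed as change from control.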

Canis familiaris [16] = test: Atrial conduction time by the compound in open chest anesthetized dog, after iv administration at a dose of 5.0 mg/kg.; type: functional, Canis lupus familiaris, Cardiac atrium; parameters: unit not given here
Procedure, shortened: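 Mongrel dogs anesthetized with sodium pentobarbital (30 mg/kg iv, then 5 mg/kg per h), chest opened, paced at BCL 300 ms. Atrial conduction time was taken as the interval between electrograms recorded at the proximal and distal sites of the atrial recording electrode array, before and after iv or intraduodenal dosing. Values are changes from control.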

Canis familiaris [17] = test: Atrial effective refractory period by the compound in open chest anesthetized dog, after iv administration at a dose of 5.0 mg/kg.; type: functional, Canis lupus familiaris, Cardiac atrium; parameters: unit not given here
Procedure, shortened: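 Open-chest mongrel dogs under sodium pentobarbital anesthesia (30 mg/kg iv plus 5 mg/kg per h), paced at basic cycle length 300 ms. Atrial effective refractory period was determined by electrical stimulation before and after iv or intraduodenal compound and reported as change from control.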

Canis familiaris [18] = test: Heart beat by the compound in open chest anesthetized dog, after iv administration at a dose of 5.0 mg/kg.; type: functional, Canis lupus familiaris; parameters: unit not given here; procedure, shortened: as §3
Canis familiaris [19] = species on record: Canis familiaris; test: Repolarization to reach -60mV, in canine Purkinje Fibers at a concentration of 0.10 uM at 300 ms (simulating tachycardia); type: functional, Canis lupus familiaris, Purkinje fiber; procedure, shortened: as §2
Canis familiaris [20] = species on record: Canis familiaris; test: Maximum rate of rise of the upstroke of transmembrane potential, in canine Purkinje Fibers at a concentration of 0.10 uM at 1000 ms (simulating normal heart rate); type: functional; conditions: Canis lupus familiaris, Purkinje fiber; procedure, shortened: as §2
Canis familiaris [21] = species on record: Canis familiaris; test: repolarization to reach -60mV, in canine Purkinje Fibers at a concentration of 0.10 uM at 1000 ms (simulating normal heart rate); type: functional, Canis lupus familiaris, Purkinje fiber; procedure, shortened: as §1
Canis familiaris [22] = species on record: Canis familiaris; test: Maximum rate of rise of the upstroke of transmembrane potential, in canine Purkinje Fibers at a concentration of 0.10 uM at 300 ms (simulating tachycardia); type: functional; conditions: Canis lupus familiaris, Purkinje fiber; procedure, shortened: as §2

Row | SMILES | APD (Canis familiaris [1]) [%] | APD (Canis familiaris [2]) [%] | Vmax (Canis familiaris [3]) | Vmax (Canis familiaris [4]) | further results
1 | CN(Cc1nc2ccccc2n1C)CC(O)COc1ccc(NS(C)(=O)=O)cc1 (stereo not given) | 19 | 12 | 4 | 7 | 
2 | Cc1nc2ccccc2nc1CN(C)CC(O)COc1ccc(NS(C)(=O)=O)cc1 (stereo not given) | 17 | 11 | 3 | 7 | 
3 | CS(=O)(=O)Nc1ccc(OCC(O)CN2CCN(c3ncccn3)CC2)cc1 (stereo not given) | 23 | 15 | -12 | -17 | 
4 | CN(Cc1cnc2ccccc2n1)CC(O)COc1ccc(NS(C)(=O)=O)cc1 (stereo not given) | 26 | 8 | 6 | 1 | 
5 | COc1ccc2nc(CN(C)CC(O)COc3ccc(NS(C)(=O)=O)cc3)ccc2c1 (stereo not given) | 54 | 16 | -6 | 0 | 
6 | CN(Cc1ccc2ccccc2n1)CC(O)COc1ccc(C#N)cc1 (stereo not given) | 41 | 0 | 8 | 19 | 
7 | CN(Cc1cc2ccccc2o1)CC(O)COc1ccc(NS(C)(=O)=O)cc1 (stereo not given) | 47 | 16 | 16 | 4 | 
8 | CN(Cc1ccc2ccccc2n1)CC(O)COc1ccc([N+](=O)[O-])cc1 (stereo not given) | 63 | 27 | -10 | 0 | 
9 | CN(Cc1ccc2ccccc2n1)CC(O)COc1ccc(-c2nn[nH]n2)cc1 (stereo not given) | 11 | 4 | 4 | -10 | 
10 | Cc1nc2ccccc2nc1CN(C)CC(O)COc1ccc(-n2ccnc2)cc1 (stereo not given) | 69 | 24 | 10 | 13 | 
11 | CN(Cc1ccc2ccccc2n1)C[C@@H](O)COc1ccc(NS(C)(=O)=O)cc1 | 70 | 27 | -1 | 4 | Vmax (Canis familiaris [5]): -4; Vmax (Canis familiaris [6]): -9; Vmax (Canis familiaris [7]): 6; APD (Canis familiaris [8]): 12%; APD (Canis familiaris [9]): 25%; APD (Canis familiaris [10]): 22%; Vmax (Canis familiaris [11]): 9; APD (Canis familiaris [12]): 48%
12 | CN(Cc1ccc2cc(NS(C)(=O)=O)ccc2n1)CC(O)COc1ccc(NS(C)(=O)=O)cc1 (stereo not given) | 66 | 18 | -1 | -6 | Vmax (Canis familiaris [5]): -2; Vmax (Canis familiaris [6]): -4; Vmax (Canis familiaris [7]): -10; APD (Canis familiaris [8]): 13%; APD (Canis familiaris [9]): 42%; APD (Canis familiaris [10]): 17%; Vmax (Canis familiaris [11]): -12; APD (Canis familiaris [12]): 55%
13 | CN(Cc1ccc2ccccc2n1)C[C@H](O)COc1ccc(NS(C)(=O)=O)cc1 | 54 | 27 | 0 | -5 | Vmax (Canis familiaris [5]): -4; Vmax (Canis familiaris [6]): -3; Vmax (Canis familiaris [7]): 0; APD (Canis familiaris [8]): 13%; APD (Canis familiaris [9]): 22%; APD (Canis familiaris [10]): 14%; Vmax (Canis familiaris [11]): 9; APD (Canis familiaris [12]): 40%
14 | CN(Cc1ccc2ccccc2n1)CC(O)COc1ccc(-n2ccnc2)cc1 (stereo not given) | 39 | 10 | -11 | -15 | 
15 | CS(=O)(=O)Nc1ccc(OCC(O)CN2CCN(c3ccccn3)CC2)cc1 (stereo not given) | 53 | 24 | 12 | 9 | 
16 | O=[N+]([O-])c1ccc(OCC(O)CN2CCN(c3ccccn3)CC2)cc1 (stereo not given) | 29 | 15 | -19 | 8 | VERP (Canis familiaris [13]): 25; VCT (Canis familiaris [14]): -7; MBP (Canis familiaris [15]): -33; ACT (Canis familiaris [16]): 16; AERP (Canis familiaris [17]): 69; HR (Canis familiaris [18]): -33
17 | CN(Cc1ccc2cc(F)ccc2n1)CC(O)COc1ccc(NS(C)(=O)=O)cc1 (stereo not given) | 55 | 22 | 8 | 11 | Vmax (Canis familiaris [5]): 3; Vmax (Canis familiaris [6]): 4; Vmax (Canis familiaris [7]): 5; APD (Canis familiaris [8]): 12%; APD (Canis familiaris [9]): 31%; APD (Canis familiaris [10]): 19%; Vmax (Canis familiaris [11]): 3; APD (Canis familiaris [12]): 50%
18 | CS(=O)(=O)Nc1ccc(OCCCN(Cc2ccc3cc(NS(C)(=O)=O)ccc3n2)C2CCCC2)cc1 |  |  |  |  | APD (Canis familiaris [19]): 13%; Vmax (Canis familiaris [20]): 7; APD (Canis familiaris [21]): 30%; Vmax (Canis familiaris [22]): 8
19 | CN(CCCOc1ccc(NS(C)(=O)=O)cc1)Cc1ccc2ccccc2n1 | 45 | 22 | 3 | 5 | VERP (Canis familiaris [13]): 30; VCT (Canis familiaris [14]): 1; MBP (Canis familiaris [15]): -11; ACT (Canis familiaris [16]): -6; AERP (Canis familiaris [17]): 52; HR (Canis familiaris [18]): -23
20 | Cn1c(N2CCN(CC(O)COc3ccc(NS(C)(=O)=O)cc3)CC2)nc2ccccc21 (stereo not given) | 83 | 21 | -9 | -3 | 
21 | CC(C)N(Cc1ccc2ccccc2n1)CC(O)COc1ccc(NS(C)(=O)=O)cc1 (stereo not given) | 49 | 30 | -11 | -10 | 
22 | CN(CCCOc1ccc(NS(C)(=O)=O)cc1)Cc1cnc2ccccc2n1 | 62 | 27 | -14 | -16 | 
23 | CN(Cc1ccc2cc(Cl)ccc2n1)CC(O)COc1ccc(NS(C)(=O)=O)cc1 (stereo not given) | 65 | 29 | -2 | 0 | 
24 | CN(Cc1nc2ccccc2[nH]1)CC(O)COc1ccc(NS(C)(=O)=O)cc1 (stereo not given) | 14 | 3 | -11 | 1 | 

— ChEMBL document CHEMBL1125789, “Synthesis and selective class III antiarrhythmic activity of novel N-heteroaralkyl-substituted 1-(aryloxy)-2-propanolamine and related propylamine derivatives” (J Med Chem, 1991)
